Screening data as filed in PubChem.
Rce1 inh – yeast Ras-converting enzyme inhibition. actives 0.27% (n = 290,000). AID 2563. calls only. Q03530. yeast membranes, quenched prenylated peptide cleavage fluorescence;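 active = fall in fluorescence gain of 50% or more versus controls, with final raw signal at or below 3038400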;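 also: plate controls were neutral control wells for no effect and wells lacking membranes for full effect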
Target sequence (Q03530 whole entry, looked up): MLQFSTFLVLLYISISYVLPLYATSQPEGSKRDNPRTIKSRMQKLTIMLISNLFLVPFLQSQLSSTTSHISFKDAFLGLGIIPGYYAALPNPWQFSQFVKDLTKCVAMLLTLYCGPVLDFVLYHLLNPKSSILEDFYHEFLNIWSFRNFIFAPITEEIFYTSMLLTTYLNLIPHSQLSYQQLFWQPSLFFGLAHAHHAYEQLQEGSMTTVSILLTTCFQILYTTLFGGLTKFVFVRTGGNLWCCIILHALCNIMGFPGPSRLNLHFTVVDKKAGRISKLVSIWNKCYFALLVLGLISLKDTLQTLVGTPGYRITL
Yeast superoxide – lowers age-related superoxide in aged yeast cells | superoxide response (% of plate mean), % at 10 µM | S. cerevisiae aged cells, superoxide DHE fluorescence; active compounds read low | AID 2690 | actives 0.18% (n = 330,000);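 active = superoxide response under a set limit, about three screen SD below normal, cut at about 65% in these data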;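 also: yeast aged for seven days with compound at 30 °C before DHE staining; 100% = average MFI of all compound-treated wells on the plate with controls excluded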
MIN6 prolif – induces beta-cell replication in MIN6 cells | MIN6 cells proliferation, ATPlite luminescence, 48 h; cells starved in 0.2% serum; 100% = growth in 10% serum | proliferation, % at 10 µM | actives 0.29% (n = 330,000) | AID 2380;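 active = compounds whose signal lies at least 3.5 SD above the mean of all wells on their plate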;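 also: 0% = DMSO-treated cells in low-serum medium and 100% = 10% serum control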
Rev-erbA mod – modulates human Rev-erb alpha binding to DNA. actives 0.79% (n = 370,000). Rev-erbα–FITC-DNA binding, fluorescence polarization, 90 min. activity, % at 10 µM. P20393;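 active = activity above about 14%, limit read from the data; passing the limit was not always enough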;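 also: 0% = DMSO wells with 35 nM protein and 100% = DMSO wells with 750 nM protein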
PG9 binder – PG9 antibody binding by small molecule; TR-FRET gp120-PG9 antibody binding; inhibition, % at 6.7 µM; actives 0.43% (n = 360,000); AID 624416; in the data active = inhibition above about 8.5%
UCH37 DUB inh – inhibitors of human deubiquitinating enzyme UCH37; Q9Y5K5; purified proteasome/UCH37, Ub-AMC cleavage fluorescence; inhibition, % (no concentration beside the values); actives 0.33% (n = 330,000); AID 588478;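 active = mean inhibition over replicate wells above about 20%, limit read from the data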;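 also: 0% = compound-free wells with enzyme and 100% = wells lacking proteasome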
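System: Proteasome-associated human UCH37 deubiquitinase; Input: 0.15 nM proteasome in added enzyme buffer; Also added: Ub-AMC substrate from 1 µM stock; Incubation: 30 min compound-proteasome preincubation then 25 min substrate reaction, room temperature; Detection: fluorescence, ex 355 nm, em 460 nm; Read-out: % inhibition of Ub-AMC cleavage fluorescence; Benchmarks: no-proteasome and no-compound wells.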
* marks the source's active call; other numbers are inactive results; i = inactive; x = no result shown; + = active, no number. Compounds with a hit are over-represented: about 1.9% of the library has one in this group of screens.

SMILES	Rce1 inh	Yeast superoxide	MIN6 prolif	Rev-erbA mod	PG9 binder	UCH37 DUB inh
Cc1nc2ccccc2c(=O)n1N=C/C=C/c1ccccc1	x	x	x	x	x	8.5
Cc1ccc(-c2cc(C)nc3nc(N)nn23)cc1	+	120.8	-1.8	-2.0	-2.2	-109.2
Cn1ncc(C#N)c1NC(=O)C1CC(c2ccccc2Cl)=NO1 (centres undefined)	i	44.5*	0.2	4.2	-2.6	0.5
CCOc1ccccc1C=NNC(=O)c1cc(C(C)C)[nH]n1	x	x	x	x	x	-1.1
Cc1cc(C)nc(N=C(N)Nc2ccc(F)c([N+](=O)[O-])c2)n1	x	x	x	x	x	4.4
O=C(NN=Cc1ccc(F)cc1)c1cccc(NC(=O)c2ccc(F)cc2)c1	x	x	x	x	x	-9.4
O=C(NN=C/C=C/c1ccc2c(c1)OCO2)C1COc2cc3ccccc3cc2O1 (centres undefined)	x	x	x	x	x	-4.5
CCCOc1ccc(-c2c(C(=O)N/N=C/c3cccs3)nnn2-c2nonc2N)cc1	+	89.2	-3.7	x	x	x
O=C(C[n+]1ccccc1)NN=Cc1ccccc1Cl	x	x	x	x	x	2.8
CC[N+]1=C(C)C(C)(C)c2cc(C)ccc21	i	107.7	-6.1	-6.1	1.4	5.9
O=C(O)c1ccc2cccc(Cl)c2c1O	+	129.9	-2.6	2.8	7.4	-53.2
COc1cccc(C=NNC(=O)CCc2c(C)n[nH]c2C)c1	x	x	x	x	x	28.7*
C[n+]1c2n(c3ccccc31)N=C(c1cc(C(C)(C)C)c(O)c(C(C)(C)C)c1)CS2	+	96.6	-5.1	-2.8	-2.5	14.5
Cc1cc(NC(=O)COc2ccc3ccccc3c2Br)no1	x	80.9	-3.3	4.2	10.0*	-0.6
CN(C)CCNC(=O)COc1cccc2c1OC(C)(C)C2	i	94.0	0.9	-1.3	-0.8	2.6
CCc1ccc(OCC(=O)NN=Cc2cc([N+](=O)[O-])ccc2N2CCOCC2)cc1	x	x	x	x	x	1.1
ClC(Cl)(Cl)c1nc(NN=Cc2ccncc2)c2ccccc2n1	x	x	x	x	x	3.7
CSc1nc2ncc3c(n2n1)CC1c2ccccc2CCN1C3=O (centres undefined)	i	107.5	2.1	-2.6	1.8	-239.3
O=C1c2ccccc2C(=O)C12OC2c1cccc2ccccc12 (centres undefined)	i	117.3	-0.5	-0.9	-0.8	23.9*
CCOCc1cc(C)[nH]c(=O)c1C#N	+	101.2	-3.5	-2.8	-0.5	-114.0
COc1cc(C(=O)NCC(=O)NCCN2C(=O)S/C(=C\c3ccccc3Cl)C2=O)cc(OC)c1OC	i	110.5	-1.0	-2.9	0.9	8.5
CN1CCN(Cc2c(C(=O)N/N=C/c3cccc(Br)c3)nnn2-c2nonc2N)CC1	+	86.3	-6.8	-3.4	-1.2	x
O=C(Cn1c2ccccc2c(=O)c2ccccc21)Nc1ccccc1F	+	87.5	0.0	1.2	6.2	-160.2
OC(CNCCC1C=Nc2ccccc21)Cn1c2ccc(Cl)cc2c2cc(Cl)ccc21 (centres undefined)	+	72.8	x	-3.7	-1.3	0.7
Cc1ccc(C)c2c1cc(C)c1nnc(SCC(=O)N3CCCc4ccccc43)n12	i	100.8	3.3	-2.1	0.3	-0.2
SMILES	Rce1 inh	Yeast superoxide	MIN6 prolif	Rev-erbA mod	PG9 binder	UCH37 DUB inh
O=C(NN=Cc1ccc(OC(=O)c2ccccc2Br)cc1)c1ccccn1	x	x	x	x	x	-9.2
Oc1ccccc1C=NNc1ccccc1	x	x	x	x	x	2.7
CCN(CC)S(=O)(=O)c1cccc(-c2n[nH]c(=S)n2Cc2ccccc2)c1	+	99.1	3.8	3.5	-1.0	0.1
COc1ccc2oc(=NO)c(C(=O)Nc3ccccc3OC)cc2c1	x	x	x	x	x	3.7
COC(=O)CSc1nc2cc(C)cc(C)c2cc1C#N	i	99.5	0.0	1.1	-2.5	-2.0
COc1ccc(C(CNC(=O)COc2cc(C)c(Cl)c(C)c2)N2CCCCC2)cc1 (centres undefined)	+	107.1	-6.7	-1.0	-1.6	x
COc1ccc(CC(=O)NNC(=O)COc2ccc(Cl)cc2C)cc1S(=O)(=O)N1CCOCC1	x	64.5*	3.5	8.3	-2.3	0.4
